Data as given in ChEMBL document CHEMBL4715934, “Discovery of Imidazopyridines as Potent Inhibitors of Indoleamine 2,3-Dioxygenase 1 for Cancer Immunotherapy” (ACS Med Chem Lett, 2021).

Legend:
[1] = molecular target: T1, Indoleamine 2,3-dioxygenase 1 (Homo sapiens, UniProt P14902); assay: Inhibition of IDO1 in recombinant IFN-gamma induced human HeLa cells incubated for 18 hrs by fluorescence microplate reader assay
Summary of the method: (§1)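 HeLa (human) or M109 (murine) cells induced with IFNγ to express IDO1, then cellular IDO1 activity measured; values are the average of N = 2 unless noted.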

[2] = Metabolic stability in rat liver microsomes assessed as parent compound remaining at 0.5 uM after 10 mins; assay type: ADME, Microsome; settings: read-out: Stabilty
Summary of the method: (§2)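 Parent compound at 0.5 μM incubated 10 min with 1 mg/mL human, mouse or rat liver microsomes; fraction of parent remaining reported; average of N = 2 unless noted.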

[3] = molecular target: Indoleamine 2,3-dioxygenase 1 (Mus musculus, UniProt P28776); assay: Inhibition of IDO1 in recombinant IFN-gamma induced mouse M109 cells incubated for 18 hrs by fluorescence microplate reader assay; assay type: cell-based; summary of the method: as §1
[4] = Metabolic stability in human liver microsomes assessed as parent compound remaining at 0.5 uM after 10 mins; assay type: ADME, Microsome; settings: read-out: Stabilty; summary of the method: as §2
[5] = Metabolic stability in mouse liver microsomes assessed as parent compound remaining at 0.5 uM after 10 mins; assay type: ADME, Microsome; settings: read-out: Stabilty; summary of the method: as §2
[6] = molecular target: T1, Indoleamine 2,3-dioxygenase 1; assay: Inhibition of IDO1 in IFN-gamma/LPS induced human whole blood assessed as tryptophan/kynurenine level measured after 18 hrs by RapidFire mass spectrometry; assay type: tissue-based

T1 sequence (P14902 whole entry): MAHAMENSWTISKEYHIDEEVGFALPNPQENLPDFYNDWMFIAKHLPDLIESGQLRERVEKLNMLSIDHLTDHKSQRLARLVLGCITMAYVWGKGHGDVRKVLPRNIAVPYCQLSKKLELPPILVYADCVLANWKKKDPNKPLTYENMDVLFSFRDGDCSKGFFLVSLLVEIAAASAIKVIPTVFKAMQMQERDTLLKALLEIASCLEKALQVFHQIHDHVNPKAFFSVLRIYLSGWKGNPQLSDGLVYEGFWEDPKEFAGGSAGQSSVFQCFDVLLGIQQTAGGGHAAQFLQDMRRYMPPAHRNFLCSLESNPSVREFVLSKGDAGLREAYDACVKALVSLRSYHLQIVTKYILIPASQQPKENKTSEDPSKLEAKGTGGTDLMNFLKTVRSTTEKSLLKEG
Chain of Indoleamine 2,3-dioxygenase 1 (Mus musculus, UniProt P28776) (P28776 whole entry): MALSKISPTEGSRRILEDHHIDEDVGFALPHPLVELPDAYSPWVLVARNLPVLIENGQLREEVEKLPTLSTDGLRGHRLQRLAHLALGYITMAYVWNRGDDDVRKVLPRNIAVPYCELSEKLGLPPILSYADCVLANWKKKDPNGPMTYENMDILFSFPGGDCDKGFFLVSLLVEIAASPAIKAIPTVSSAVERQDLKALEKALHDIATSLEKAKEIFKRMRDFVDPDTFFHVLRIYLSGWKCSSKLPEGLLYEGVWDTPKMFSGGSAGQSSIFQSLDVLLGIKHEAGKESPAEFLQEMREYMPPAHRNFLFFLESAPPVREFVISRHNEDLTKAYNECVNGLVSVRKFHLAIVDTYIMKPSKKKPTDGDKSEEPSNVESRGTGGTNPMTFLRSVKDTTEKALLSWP

| SMILES | IC50 [1] [nM] | remaining at 10 min, 0.5 µM [2] [%] | IC50 [3] [nM] | remaining at 10 min, 0.5 µM [4] [%] | remaining at 10 min, 0.5 µM [5] [%] | IC50 [6] [nM] |
| --- | --- | --- | --- | --- | --- | --- |
| C[C@@H](c1nnc(-c2ccc(Cl)cc2)[nH]1)[C@H]1CC[C@@H](c2ccnc3ccc(F)cc32)CC1 | 20 | 82 | 286 | 88 | 69 |  |
| CCC(c1nc2ccc(Cl)cc2[nH]1)[C@H]1CC[C@H](Oc2ccnc3ccccc23)CC1 (stereo partly specified) | 7 | 80 | 52 | 84 | 82 | 36 |
| CCC(c1nc2ccc(Cl)cc2[nH]1)[C@H]1CC[C@@H](c2ccnc3ccc(F)cc32)CC1 (stereo partly specified) | 2 | 27 | 3 | 82 | 49 | 9 |
| CCC(Nc1nnc(-c2ccc(OC)cc2)o1)[C@H]1CC[C@@H](c2ccnc3c(F)cc(F)cc32)CC1 (stereo partly specified) | 3 | 52 | 36 | 54 | 8 | 14 |
| C[C@@H](c1nnc(-c2ccc(Cl)cc2)o1)[C@H]1CC[C@@H](c2ccnc3ccc(F)cc32)CC1 | 239 | 23 | 348 | 68 | 41 |  |
| CCC(Nc1nnc(-c2ccc(OC)cc2)o1)[C@H]1CC[C@@H](c2ccnc3ccc(F)cc32)CC1 (stereo partly specified) | 6 | 45 | 31 | 66 | 31 | 16 |
| CCC(c1nc2ncc(Cl)cc2[nH]1)[C@H]1CC[C@@H](c2ccnc3ccc(F)cc32)CC1 (stereo partly specified) | 2 | 35 | 5 | 78 | 7 | 6 |
| C[C@@H](c1nc2ncc(Cl)cc2[nH]1)[C@H]1CC[C@@H](c2ccnc3ccc(F)cc32)CC1 | 4 | 17 | 36 | 67 | 22 | 39 |
| C[C@@H](c1ncc(-c2ccc(Cl)cc2)[nH]1)[C@H]1CC[C@@H](c2ccnc3ccc(F)cc32)CC1 | 11 | 3 | 80 | 58 | 59 |  |
